ChEMBL document CHEMBL4706593, “Induced protein degradation of histone deacetylases 3 (HDAC3) by proteolysis targeting chimera (PROTAC)” (Eur J Med Chem, 2020)
The source made the active and inactive calls. No cut-off for these calls is given here.

Experiments:
Histone deacetylase 2 = Histone deacetylase 2 (Homo sapiens, UniProt Q92769); assay: Inhibition of recombinant human full-length C-terminal FLAG-tagged HDAC2 expressed in baculovirus infected Sf9 insect cells using Boc-Lys(epsilon-Ac)-AMC as substrate measured after 90 mins by fluorescence assay
[1] = Cytotoxicity against mouse RAW264.7 cells assessed as cell survival up to 10 uM measured after 24 hrs by MTS assay relative to control; format: cell-based; conditions: read-out: Survival
Method in brief: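 RAW264.7 macrophages (ATCC, passage 5–16) grown in DMEM GlutaMAX with 10% heated FBS at 37 °C, 5% CO2. Cells seeded at 25,000 cells/cm2 and treated the next day in fresh medium with compound up to 10 μM for 24 h at 37 °C. CellTiter 96 AQueous One (MTS) reagent added for 2 h at 37 °C in the dark, absorbance read at 490 nm, expressed as % of control.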

[2] = biological target: T1, Protein cereblon/Histone deacetylase 2 (Mus musculus) (UniProt P70288+Q8C7D2); assay: Protac activity at CRBN/HDAC2 in mouse RAW264.7 cells assessed as induction of HDAC2 degradation at 10 uM by Western blot analysis; format: cell-based
Method in brief: (§1)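 RAW264.7 macrophages treated at 10 µM. Cells lysed in ice-cold HEPES/MgCl2/EDTA/0.5% Triton X-100 with protease inhibitors, protein by BCA, 4–12% Bis-Tris SDS-PAGE, PVDF transfer. Probed with HDAC1, HDAC2 or HDAC3 antibodies (1:2000) and β-actin, then HRP secondary and chemiluminescence. Bands quantified by densitometry as fold of untreated control, mean ± SD of 2 independent experiments.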

[3] = biological target: T2, Protein cereblon/Histone deacetylase 1 (Mus musculus) (UniProt O09106+Q8C7D2); assay: Protac activity at CRBN/HDAC1 in mouse RAW264.7 cells assessed as induction of HDAC1 degradation at 10 uM by Western blot analysis; format: cell-based; method in brief: as §1
Histone deacetylase 1 = Histone deacetylase 1 (Homo sapiens, UniProt Q13547); assay: Inhibition of recombinant human C-terminal His/FLAG-tagged HDAC1 (1 to 482 residues) expressed in Sf9 insect cells using Boc-Lys(epsilon-Ac)-AMC as substrate measured after 90 mins by fluorescence assay
[4] = biological target: Histone deacetylase 3/Nuclear receptor corepressor 2 (HDAC3/NCoR2) (Homo sapiens, UniProt O15379); assay: Inhibition of human recombinant C-terminal His-tagged HDAC3 (1 to 428 residues)/N-terminal GST-tagged NCOR2 (395 to 489 residues) expressed in baculovirus infected Sf9 insect cells using Boc-Lys(epsilon-Ac)-AMC as substrate measured after 90 mins by fluorescence assay
Method in brief: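 Incubated with inhibitor dilutions (in 10% DMSO/buffer) and Boc-Lys(ε-Ac)-AMC, 90 min at 37 °C. Stopped with trypsin plus 200 µM vorinostat, 30 min at 37 °C.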

RAW264.7 [5] = assay: Cytotoxicity against mouse RAW264.7 cells assessed as reduction in cell proliferation at 3 uM measured after 24 hrs by MTS assay relative to control; format: cell-based; set-up: scale not given: the % may be the effect or the level left; conditions: raw264.7, 24 h
Method in brief: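 RAW264.7 cells (passage 5–16, DMEM GlutaMAX with 10% heated FBS, 37 °C, 5% CO2) seeded at 25,000 cells/cm2. Next day, medium swapped for fresh medium containing compound. After 24h, CellTiter 96 AQueous One (MTS) added, 2h at 37 °C in dark. Absorbance read at 490 nm and expressed as % of control.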

[6] = Down regulation of NFkappaB p65 expression in LPS/IFNgamma-induced mouse RAW264.7 cells at 10 uM incubated for 20 hrs followed by LPS/IFNgamma stimulation and measured after 4 hrs by Western blot analysis; conditions: raw264.7, 24 h
Method in brief: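 RAW264.7 cells treated and NF-κB p65 protein measured by western blot with p65 antibody (1:2500), β-actin loading control, HRP secondary and chemiluminescent detection.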

[7] = biological target: T3, Protein cereblon/Histone deacetylase 3 (Mus musculus) (UniProt O88895+Q8C7D2); assay: Protac activity at CRBN/HDAC3 in mouse RAW264.7 cells assessed as induction of HDAC3 degradation at 10 uM by Western blot analysis; format: cell-based; method in brief: as §1
[8] = biological target: T2, Protein cereblon/Histone deacetylase 1 (Mus musculus); assay: Protac activity at CRBN/HDAC1 in mouse RAW264.7 cells assessed as induction of HDAC1 degradation at 30 to 100 uM measured after 24 hrs by Western blot analysis; format: cell-based; conditions: dose 30-100 µM
Method in brief: (§2)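 RAW264.7 macrophages exposed to 1–100 µM for HDAC1/2/3 level assessment. Protein read by western blot: lysis, BCA, Bis-Tris SDS-PAGE, PVDF, overnight 4 °C primary antibodies (HDAC1, 2, 3 at 1:2000; β-actin 1:10000), HRP secondaries, chemiluminescence.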

[9] = biological target: T1, Protein cereblon/Histone deacetylase 2 (Mus musculus); assay: Protac activity at CRBN/HDAC2 in mouse RAW264.7 cells assessed as induction of HDAC2 degradation at 100 uM measured after 24 hrs by Western blot analysis; format: cell-based; method in brief: as §2
[10] = biological target: T3, Protein cereblon/Histone deacetylase 3 (Mus musculus); assay: Protac activity at CRBN/HDAC3 in mouse RAW264.7 cells assessed as induction of HDAC3 degradation at 10 to 100 uM measured after 24 hrs by Western blot analysis; format: cell-based; conditions: dose 10-100 µM; method in brief: as §2
[11] = biological target: Protein cereblon/Histone deacetylase 3 (Homo sapiens) (UniProt O15379+Q96SW2); assay: Protac activity at CRBN/HDAC3 in human A549 cells assessed as induction of HDAC3 degradation up to 50 uM by Western blot analysis; format: cell-based; conditions: dose microM <=50
[12] = biological target: T1, Protein cereblon/Histone deacetylase 2 (Mus musculus); assay: Protac activity at CRBN/HDAC2 in mouse RAW264.7 cells assessed as induction of HDAC2 degradation at 0.01 to 10 uM measured after 24 hrs by Western blot analysis; format: cell-based; conditions: dose 0.01-10 µM
Method in brief: (§3)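 RAW264.7 cells treated across 0.001–30 µM. Lysates blotted as standard, but membranes blocked in Odyssey buffer and probed with IRDye 680RD anti-mouse and 800CW anti-rabbit secondaries (1:10000). Bands imaged on a fluorescence scanner and quantified to derive DC50 (50% degradation concentration), expressed as percentage of untreated control, mean ± SD of 2–3 independent experiments.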

[13] = biological target: T3, Protein cereblon/Histone deacetylase 3 (Mus musculus); assay: Protac activity at CRBN/HDAC3 in mouse RAW264.7 cells assessed as increase of H3K27 acetylation at 10 uM measured after 24 hrs by Western blot analysis; format: cell-based
Method in brief: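 RAW264.7 macrophages treated for 24h. H3K27 acetylation measured by western blot with acH3K27 antibody (1:1000), HRP detection. Bands quantified as fold of untreated control, mean ± SD of 2 independent experiments.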

[14] = biological target: T3, Protein cereblon/Histone deacetylase 3 (Mus musculus); assay: Protac activity at CRBN/HDAC3 in mouse RAW264.7 cells assessed as induction of HDAC3 degradation at 10 uM measured after 24 hrs in presence of HDAC ligand CI994 by Western blot analysis; format: cell-based
Method in brief: (§4)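 RAW264.7 cells pre-treated 1h with pomalidomide or CI994 (competitor), then the PROTAC added for 24h combined treatment. Control cells received competitor alone for 25h. HDAC3 measured by western blot, quantified as fold of untreated control, mean ± SD of 2 independent experiments.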

RAW264.7 [15] = assay: Effect on LPS/IFNgamma-induced IL-10 mRNA expression in mouse RAW264.7 cells at 1 uM incubated for 20 hrs followed by LPS/IFNgamma stimulation and measured after 4 hrs by RT-qPCR analysis; format: functional, cell-based; conditions: time 24.0 hrs
Method in brief: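 RAW264.7 macrophages treated for 24h, with LPS/IFNγ stimulation during the final 4h. Vehicle cells received a proportional DMSO dilution. Total RNA isolated from DPBS-washed cells and IL-10 transcription measured by RT-qPCR. Mean ± SD of 2–3 independent experiments.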

[16] = biological target: T3, Protein cereblon/Histone deacetylase 3 (Mus musculus); assay: Protac activity at CRBN/HDAC3 in mouse RAW264.7 cells assessed as induction of HDAC3 degradation at 10 uM measured after 24 hrs in presence of CRBN ligand pomalidomide by Western blot analysis; format: cell-based; method in brief: as §4
[17] = biological target: T2, Protein cereblon/Histone deacetylase 1 (Mus musculus); assay: Protac activity at CRBN/HDAC1 in mouse RAW264.7 cells assessed as induction of HDAC1 degradation at 0.01 to 10 uM measured after 24 hrs by Western blot analysis; format: cell-based; conditions: dose 0.01-10 µM
[18] = biological target: T4, Protein cereblon/Histone deacetylase 3 (Mus musculus, UniProt O88895+Q8C7D2); assay: Protac activity at CRBN/HDAC3 in mouse RAW264.7 cells assessed as induction of HDAC3 degradation measured after 24 hrs by Western blot analysis; format: cell-based; method in brief: as §3
T4 sequence (O88895 whole entry): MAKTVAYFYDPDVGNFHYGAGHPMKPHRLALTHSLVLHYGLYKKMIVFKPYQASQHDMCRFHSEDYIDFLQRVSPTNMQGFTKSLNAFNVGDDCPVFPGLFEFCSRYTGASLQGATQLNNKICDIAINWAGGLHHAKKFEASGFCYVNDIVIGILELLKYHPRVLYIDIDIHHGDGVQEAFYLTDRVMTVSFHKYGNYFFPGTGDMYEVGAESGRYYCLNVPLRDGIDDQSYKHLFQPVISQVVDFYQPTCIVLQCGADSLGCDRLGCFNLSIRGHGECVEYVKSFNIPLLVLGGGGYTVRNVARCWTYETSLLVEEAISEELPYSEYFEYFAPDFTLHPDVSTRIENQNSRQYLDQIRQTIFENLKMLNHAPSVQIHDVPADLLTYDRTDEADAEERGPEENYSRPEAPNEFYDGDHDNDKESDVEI
T4 sequence (Q8C7D2 whole entry): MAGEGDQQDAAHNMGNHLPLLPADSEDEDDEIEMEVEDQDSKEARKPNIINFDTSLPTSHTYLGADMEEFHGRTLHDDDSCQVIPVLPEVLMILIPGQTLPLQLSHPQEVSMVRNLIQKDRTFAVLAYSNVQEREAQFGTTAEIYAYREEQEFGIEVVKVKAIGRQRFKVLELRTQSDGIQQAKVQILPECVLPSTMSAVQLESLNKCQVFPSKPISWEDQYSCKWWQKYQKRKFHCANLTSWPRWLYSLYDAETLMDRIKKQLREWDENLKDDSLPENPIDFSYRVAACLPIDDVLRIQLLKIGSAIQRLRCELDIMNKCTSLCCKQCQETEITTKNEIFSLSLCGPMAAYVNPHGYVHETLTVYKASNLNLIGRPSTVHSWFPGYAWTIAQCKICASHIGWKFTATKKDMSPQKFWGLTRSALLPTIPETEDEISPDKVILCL

[19] = biological target: T3, Protein cereblon/Histone deacetylase 3 (Mus musculus); assay: Protac activity at CRBN/HDAC3 in mouse RAW264.7 cells assessed as induction of HDAC3 degradation at 10 uM measured after 24 hrs in presence of proteasome inhibitor bortezomib by Western blot analysis; format: cell-based
Method in brief: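 RAW264.7 macrophages treated 24h with bortezomib, the PROTAC, or both together. HDAC3 measured by western blot, quantified as fold of untreated control, mean ± SD of 2 independent experiments.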

[20] = biological target: T3, Protein cereblon/Histone deacetylase 3 (Mus musculus); assay: Protac activity at CRBN/HDAC3 in mouse RAW264.7 cells assessed as induction of HDAC3 degradation at 10 uM measured after 6 to 48 hrs by Western blot analysis; format: cell-based; conditions: time 6-48 hrs
Method in brief: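 RAW264.7 macrophages treated for the indicated times. HDAC3 level measured by western blot against β-actin. Bands quantified as fold of untreated control, mean ± SD of 2 independent experiments.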

Histone deacetylase 3/Nuclear receptor corepressor 2 (HDAC3/NCoR2), sequence (O15379 whole entry, the tested form may be a part): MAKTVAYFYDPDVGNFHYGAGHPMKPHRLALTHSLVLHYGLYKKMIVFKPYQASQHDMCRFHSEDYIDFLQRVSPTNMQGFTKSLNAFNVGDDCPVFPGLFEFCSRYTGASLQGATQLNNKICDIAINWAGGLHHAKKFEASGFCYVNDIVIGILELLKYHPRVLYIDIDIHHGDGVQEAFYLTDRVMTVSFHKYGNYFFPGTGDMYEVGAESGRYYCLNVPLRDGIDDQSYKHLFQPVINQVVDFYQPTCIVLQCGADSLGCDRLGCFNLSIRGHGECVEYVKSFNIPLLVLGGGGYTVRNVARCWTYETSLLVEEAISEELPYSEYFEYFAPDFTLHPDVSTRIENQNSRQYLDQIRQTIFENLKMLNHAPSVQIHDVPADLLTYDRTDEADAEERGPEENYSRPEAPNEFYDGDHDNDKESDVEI
Histone deacetylase 3/Nuclear receptor corepressor 2 (HDAC3/NCoR2), sequence (Q9Y618 whole entry, further chain, the tested form may be a part): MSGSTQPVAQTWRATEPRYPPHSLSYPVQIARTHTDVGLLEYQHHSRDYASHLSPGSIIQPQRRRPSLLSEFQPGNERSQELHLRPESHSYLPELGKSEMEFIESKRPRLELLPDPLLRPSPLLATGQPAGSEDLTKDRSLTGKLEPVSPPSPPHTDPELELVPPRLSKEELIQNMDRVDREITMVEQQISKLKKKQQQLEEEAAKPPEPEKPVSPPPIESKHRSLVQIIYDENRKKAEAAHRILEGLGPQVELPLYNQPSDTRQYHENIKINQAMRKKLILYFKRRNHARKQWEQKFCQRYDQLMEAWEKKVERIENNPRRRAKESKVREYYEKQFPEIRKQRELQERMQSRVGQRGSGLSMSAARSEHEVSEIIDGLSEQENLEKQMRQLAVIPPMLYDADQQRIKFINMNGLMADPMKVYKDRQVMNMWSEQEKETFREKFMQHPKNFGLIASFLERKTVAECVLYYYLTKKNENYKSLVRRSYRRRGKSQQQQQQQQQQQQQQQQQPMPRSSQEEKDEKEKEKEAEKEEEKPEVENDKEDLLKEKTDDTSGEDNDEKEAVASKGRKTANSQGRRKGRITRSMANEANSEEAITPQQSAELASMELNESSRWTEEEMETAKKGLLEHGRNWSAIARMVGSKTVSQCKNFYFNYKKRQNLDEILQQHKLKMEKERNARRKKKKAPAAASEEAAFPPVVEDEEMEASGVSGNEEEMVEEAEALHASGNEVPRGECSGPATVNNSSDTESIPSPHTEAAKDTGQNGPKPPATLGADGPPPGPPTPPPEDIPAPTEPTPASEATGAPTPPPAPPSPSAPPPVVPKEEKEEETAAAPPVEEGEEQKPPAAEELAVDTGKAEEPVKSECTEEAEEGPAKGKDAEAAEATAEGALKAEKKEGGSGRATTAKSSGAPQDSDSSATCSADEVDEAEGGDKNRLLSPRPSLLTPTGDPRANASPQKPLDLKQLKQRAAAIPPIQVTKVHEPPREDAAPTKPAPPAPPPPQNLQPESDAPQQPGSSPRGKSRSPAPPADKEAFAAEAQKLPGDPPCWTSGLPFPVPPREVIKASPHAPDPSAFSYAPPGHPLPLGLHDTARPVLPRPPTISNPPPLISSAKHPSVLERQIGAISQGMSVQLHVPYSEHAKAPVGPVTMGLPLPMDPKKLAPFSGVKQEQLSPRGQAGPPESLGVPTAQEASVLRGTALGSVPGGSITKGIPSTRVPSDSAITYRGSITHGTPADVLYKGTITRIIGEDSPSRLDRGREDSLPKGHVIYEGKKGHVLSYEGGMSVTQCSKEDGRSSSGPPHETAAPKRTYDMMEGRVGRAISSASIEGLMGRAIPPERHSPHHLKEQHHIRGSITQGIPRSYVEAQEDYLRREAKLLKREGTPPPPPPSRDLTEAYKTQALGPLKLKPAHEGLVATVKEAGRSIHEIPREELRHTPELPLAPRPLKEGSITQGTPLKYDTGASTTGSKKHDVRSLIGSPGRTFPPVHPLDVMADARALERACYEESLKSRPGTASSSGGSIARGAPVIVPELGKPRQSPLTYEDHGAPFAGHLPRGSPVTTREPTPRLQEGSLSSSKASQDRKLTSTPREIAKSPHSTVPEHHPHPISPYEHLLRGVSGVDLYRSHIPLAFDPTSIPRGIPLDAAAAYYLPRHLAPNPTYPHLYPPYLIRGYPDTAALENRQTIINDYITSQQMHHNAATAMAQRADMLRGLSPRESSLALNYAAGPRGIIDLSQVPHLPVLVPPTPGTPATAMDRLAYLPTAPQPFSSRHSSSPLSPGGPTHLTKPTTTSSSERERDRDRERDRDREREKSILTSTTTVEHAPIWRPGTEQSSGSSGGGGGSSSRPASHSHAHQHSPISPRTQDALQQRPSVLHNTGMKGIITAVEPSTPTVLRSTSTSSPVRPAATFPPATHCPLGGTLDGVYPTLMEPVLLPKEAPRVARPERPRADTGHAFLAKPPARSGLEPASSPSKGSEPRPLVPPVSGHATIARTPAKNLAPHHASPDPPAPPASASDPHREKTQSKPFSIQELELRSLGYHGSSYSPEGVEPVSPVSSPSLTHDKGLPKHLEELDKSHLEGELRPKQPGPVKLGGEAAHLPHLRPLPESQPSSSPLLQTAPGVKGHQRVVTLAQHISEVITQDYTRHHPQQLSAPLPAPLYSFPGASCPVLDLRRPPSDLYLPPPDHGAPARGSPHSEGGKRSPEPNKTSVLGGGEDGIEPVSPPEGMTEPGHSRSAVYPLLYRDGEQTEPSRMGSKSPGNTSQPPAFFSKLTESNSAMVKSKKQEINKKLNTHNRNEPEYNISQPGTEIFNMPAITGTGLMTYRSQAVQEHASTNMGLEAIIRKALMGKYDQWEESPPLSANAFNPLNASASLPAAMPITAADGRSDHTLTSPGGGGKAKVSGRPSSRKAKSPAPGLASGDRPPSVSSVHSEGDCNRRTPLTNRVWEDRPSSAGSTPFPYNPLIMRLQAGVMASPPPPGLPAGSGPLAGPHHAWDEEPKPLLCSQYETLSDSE
Histone deacetylase 2, sequence (Q92769 whole entry): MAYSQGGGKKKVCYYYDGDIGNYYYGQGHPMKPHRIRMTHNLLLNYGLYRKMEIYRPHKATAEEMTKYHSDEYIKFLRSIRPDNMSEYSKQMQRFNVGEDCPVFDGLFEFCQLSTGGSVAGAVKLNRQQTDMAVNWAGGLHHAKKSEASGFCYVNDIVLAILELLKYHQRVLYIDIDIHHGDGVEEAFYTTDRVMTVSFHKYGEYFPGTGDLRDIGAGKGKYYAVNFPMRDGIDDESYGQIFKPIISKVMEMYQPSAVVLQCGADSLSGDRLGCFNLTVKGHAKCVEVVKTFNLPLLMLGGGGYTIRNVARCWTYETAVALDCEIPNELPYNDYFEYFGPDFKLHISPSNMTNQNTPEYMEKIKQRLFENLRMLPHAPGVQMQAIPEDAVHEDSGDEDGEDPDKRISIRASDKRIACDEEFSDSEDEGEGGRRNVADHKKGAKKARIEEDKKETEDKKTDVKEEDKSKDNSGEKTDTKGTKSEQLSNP
T1 sequence (P70288 whole entry, looked up, one chain of several): as the sequence (Q92769 whole entry) above, with V289A, T477P, T480A counted along it
Histone deacetylase 1, sequence (Q13547 whole entry, the tested form may be a part): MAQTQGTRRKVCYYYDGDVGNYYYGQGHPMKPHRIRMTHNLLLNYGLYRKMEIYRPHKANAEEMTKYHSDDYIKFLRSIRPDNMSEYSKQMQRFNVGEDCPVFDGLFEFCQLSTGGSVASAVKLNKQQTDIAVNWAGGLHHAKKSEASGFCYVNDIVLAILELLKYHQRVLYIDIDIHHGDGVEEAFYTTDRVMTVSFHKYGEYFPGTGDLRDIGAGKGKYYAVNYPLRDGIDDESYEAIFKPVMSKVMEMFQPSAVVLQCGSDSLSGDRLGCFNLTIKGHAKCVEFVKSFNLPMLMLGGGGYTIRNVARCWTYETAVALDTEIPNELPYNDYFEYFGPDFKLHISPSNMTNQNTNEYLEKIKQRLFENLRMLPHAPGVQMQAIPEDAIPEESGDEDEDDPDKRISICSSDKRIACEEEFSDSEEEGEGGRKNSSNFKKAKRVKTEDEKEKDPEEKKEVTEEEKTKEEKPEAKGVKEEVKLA
T2 sequence (O09106 whole entry, looked up, one chain of several, the tested form may be a part): as the sequence (Q13547 whole entry, the tested form may be a part) above, with R8K, D399E, E424D counted along it
Protein cereblon/Histone deacetylase 3 (Homo sapiens), sequence (O15379 whole entry, looked up): as the sequence (O15379 whole entry, the tested form may be a part) above
Protein cereblon/Histone deacetylase 3 (Homo sapiens), sequence (Q96SW2 whole entry, looked up): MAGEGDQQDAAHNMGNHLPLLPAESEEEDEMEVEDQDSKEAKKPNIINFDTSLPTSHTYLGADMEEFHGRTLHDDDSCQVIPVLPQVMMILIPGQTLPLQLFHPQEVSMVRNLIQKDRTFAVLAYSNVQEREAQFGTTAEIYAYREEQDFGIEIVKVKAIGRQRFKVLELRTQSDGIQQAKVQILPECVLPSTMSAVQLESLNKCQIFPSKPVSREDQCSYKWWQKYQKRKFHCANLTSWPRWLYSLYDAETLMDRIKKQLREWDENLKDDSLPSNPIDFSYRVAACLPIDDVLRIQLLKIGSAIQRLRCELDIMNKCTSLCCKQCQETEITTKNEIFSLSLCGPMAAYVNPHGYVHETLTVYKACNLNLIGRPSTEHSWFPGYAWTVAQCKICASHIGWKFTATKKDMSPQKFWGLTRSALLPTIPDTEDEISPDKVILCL

SMILES	IC50 (Histone deacetylase 2) [nM]	viability at 24 h [1] [%]	Activity [3]	IC50 (Histone deacetylase 1) [nM]	IC50 [4] [nM]	Activity [6]	Activity [7]	further results
Nc1ccccc1NC(=O)c1ccc(NC(=O)CCCCCNc2cccc3c2C(=O)N(C2CCC(=O)NC2=O)C3=O)cc1 (stereo not given)	970	> 80	inactive	220	540	–	–	Activity [2]: Active
CC(=O)Nc1ccc(C(=O)Nc2ccccc2N)cc1 [TACEDINALINE]	–	–	–	–	–	–	–	Activity (RAW264.7 [5]): 30%
Nc1cccc2c1C(=O)N(C1CCC(=O)NC1=O)C2=O (stereo not given) [POMALIDOMIDE]	–	–	–	–	–	Toxic	–	–
Nc1ccccc1NC(=O)c1ccc(NC(=O)CCCCNc2cccc3c2C(=O)N(C2CCC(=O)NC2=O)C3=O)cc1 (stereo not given)	1000	> 80	inactive	420	1000	–	–	–
Nc1ccccc1NC(=O)c1ccc(NC(=O)CCCNc2cccc3c2C(=O)N(C2CCC(=O)NC2=O)C3=O)cc1 (stereo not given)	1200	> 80	inactive	360	870	–	Active	–
Nc1ccccc1NC(=O)c1ccc(NC(=O)CCCCNC(=O)CNc2cccc3c2C(=O)N(C2CCC(=O)NC2=O)C3=O)cc1 (stereo not given)	620	> 80	inactive	290	520	–	Active	Activity [8]: Active; Activity [9]: Active; Activity [10]: Active; Activity [11]: inactive
Nc1ccccc1NC(=O)c1ccc(NC(=O)CCCNC(=O)CNc2cccc3c2C(=O)N(C2CCC(=O)NC2=O)C3=O)cc1 (stereo not given)	1500	> 80	inactive	320	560	–	inactive	–
Nc1cccc2c1CN(C1CCC(=O)NC1=O)C2=O (stereo not given) [LENALIDOMIDE]	–	–	–	–	–	Toxic	–	–
O=C1CCC(N2C(=O)c3ccccc3C2=O)C(=O)N1 (stereo not given) [THALIDOMIDE]	–	–	–	–	–	Toxic	–	–
Nc1cc(F)ccc1NC(=O)c1ccc(NC(=O)CCCCNC(=O)CNc2cccc3c2C(=O)N(C2CCC(=O)NC2=O)C3=O)cc1 (stereo not given)	4200	–	–	3600	1100	Toxic	–	Activity [12]: inactive; Activity [13]: Active; Activity [14]: inactive; Activity (RAW264.7 [15]): inactive; Activity [16]: inactive; Activity [17]: inactive; DC50 [18]: 320 nM; Activity [19]: inactive; Activity [20]: Active
